Hits are enriched below; roughly 5.9% of the tested compounds scored in any of these assays.
IDH1 mut inh = IDH1 R132H (human) inhibition. O75874. IDH1 R132H reductase, diaphorase/resazurin fluorescence, 60 min. 70,000 compounds, 0.18% hits. AID 624101. inhibition, % at 10 µM; in the data active means inhibition above about 34%; inconclusive means no clear call, values can overlap the other calls; inactive means below about 11%;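 further: 0% = DMSO and 100% = no enzyme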
Pf Dd2 inh = P. falciparum Dd2 growth inhibition; SYBR Green, 72 h; stronger effect = lower value; activity change, % at 10 µM; 94,000 compounds, 2.3% hits; in the data active means activity change below about -80%; inconclusive means no clear call, values can overlap the other calls
T cruzi growth-1 = blocks T. cruzi growth in NIH3T3 culture | T. cruzi beta-gal in NIH3T3, GalScreen luminescence, 90 h | inhibition, % at 8.34 µM | 77,000 compounds, 5.9% hits | AID 624255;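 active means mean inhibition above about 93%, with at least 55% of replicates each passing it, limit read from the data, passing the limit was not always enough; inconclusive means only one of those two conditions holds; inactive means neither condition holds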
GASC1 inh = inhibitors of human demethylase GASC-1 KDM4C; Q9H3R0; GST-KDM4C 2-372, H3K9me3 peptide, LANCE TR-FRET; 96,000 compounds, 0.15% hits; inhibition, % at 12.5 µM;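 active means mean replicate inhibition above about 25%, with at least 55% of replicates also reaching it, limit read from the data, passing the limit was not always enough; inconclusive means only one of those two conditions met; inactive means neither condition met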
Target sequence (Q9H3R0 2-372 limits assumed): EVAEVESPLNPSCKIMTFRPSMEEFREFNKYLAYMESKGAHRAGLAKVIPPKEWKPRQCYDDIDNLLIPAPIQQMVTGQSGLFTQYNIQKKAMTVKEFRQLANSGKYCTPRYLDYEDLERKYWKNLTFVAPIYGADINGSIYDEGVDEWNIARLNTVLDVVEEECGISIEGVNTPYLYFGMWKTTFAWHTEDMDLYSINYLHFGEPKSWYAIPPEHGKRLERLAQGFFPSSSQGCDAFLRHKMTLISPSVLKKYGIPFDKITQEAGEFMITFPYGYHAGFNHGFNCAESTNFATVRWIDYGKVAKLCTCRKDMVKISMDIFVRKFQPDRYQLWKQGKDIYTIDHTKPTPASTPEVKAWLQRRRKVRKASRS
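reagent = H3K9me3 peptide substrate, Fe(II), 2-oxoglutarate | system = GST-tagged GASC-1 (JMJD2C) catalytic fragment, aa 2-372 | amount = enzyme final amount 10 nM | read-out = Fall in 671/618 emission ratio as inhibition | medium = HEPES buffer, pH 7.5, plus ascorbate | schedule = 30 min reaction, 60 min detection, RT | measured by = LANCE TR-FRET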
T cruzi growth-2 = Trypanosoma cruzi proliferation inhibition. shares compounds with T cruzi growth-1. T. cruzi beta-gal in NIH3T3, GalScreen luminescence, 90 h. inhibition, % at 8.35 µM. 5,600 compounds, 72% hits;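 active means mean replicate inhibition above about 95% and at least 55% of replicates individually reaching it, limit read from the data; inconclusive means only one of the two criteria is met; inactive means neither criterion is met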
T cruzi growth-3 = inhibitors of T. cruzi proliferation | 5,600 compounds, 21% hits | T. cruzi beta-gal in NIH3T3, GalScreen luminescence, 90 h | shares compounds with T cruzi growth-1 | AID 651740 | inhibition, % at 2.09 µM;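 active means mean inhibition above about 95%, with at least 55% of replicates also reaching it, limit read from the data; inconclusive means meets just one of the two conditions; inactive means meets neither condition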;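 further: plate controls were neutral control median for no effect and positive control median for full effect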
NIH3T3 tox = kills mouse NIH/3T3 fibroblasts; shares compounds with T cruzi growth-1; NIH/3T3 viability, CellTiter-Glo ATP luminescence, 90 h; cytotoxicity (signal decrease), % at 8.35 µM; 5,600 compounds, 14% hits; AID 651742;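 active means mean signal decrease across replicates above about 35% based on untreated-well scatter, with enough replicates individually passing, limit read from the data; inconclusive means no rule stated though some were filed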;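 further: 0% = median of neutral control wells and 100% = median of positive control wells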
3T3 cytotox 2 = NIH/3T3 (mouse) viability loss. shares compounds with T cruzi growth-1. NIH/3T3 viability, CellTiter-Glo ATP luminescence, 90 h. AID 651744. 5,600 compounds, 56% hits. inhibition, % at 24.9 µM;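 active means mean loss of cell viability signal at or above a set limit, and enough replicates individually reaching it; inconclusive means meets only the mean limit or only the replicate share; inactive means meets neither condition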;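 further: 0% = median of neutral control wells and 100% = median of positive control wells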
* = called active by the depositor; ? = inconclusive; . = no result given.

SMILES	IDH1 mut inh	Pf Dd2 inh	T cruzi growth-1	GASC1 inh	T cruzi growth-2	T cruzi growth-3	NIH3T3 tox	3T3 cytotox 2
CCN1[C@@H]2c3ccc(-c4ccccc4)c(=O)n3C[C@H]1[C@H](CO)[C@H]2C(=O)Nc1ccccc1	.	11.1	98.6*	-0.2	61.8	1.2	8.2	13.2
C[C@H]1CN([C@@H](C)CO)S(=O)(=O)c2ccc(C3=CCCCC3)cc2O[C@@H]1CN(C)S(=O)(=O)c1ccc(F)cc1	2.2	-60.2	116.7*	0.7	92.4	107.8*	?	54.6*
Cc1cc(C(=O)Nc2cccc3c2O[C@@H](CN(C)Cc2ccc(C(=O)O)cc2)[C@H](C)CN([C@H](C)CO)C3=O)n(C)n1	2.7	-0.8	.	2.4	.	.	.	.
COc1ccc(NC(=O)Nc2ccc3c(c2)C(=O)N([C@H](C)CO)C[C@@H](C)[C@@H](CN(C)Cc2ccc4c(c2)OCO4)OCCCC[C@@H](C)O3)cc1	-0.3	-78.4	124.3*	-0.7	99.8*	81.9	17.2	36.9*
C[C@@H]1CN([C@@H](C)CO)C(=O)c2cc(/C=C/c3ccccc3)cnc2O[C@H]1CN(C)Cc1ccccc1F	-0.2	-38.1	127.2*	-3.4	?	107.9*	4.8	105.0*
Cc1ccc(NC(=O)CSc2ncccn2)cc1Cl	-0.3	.	.	.	.	.	.	.
N#C[C@H]1[C@H](c2ccc(C3=CCCCC3)cc2)[C@H](CO)N1C(=O)NC1CCCC1	.	-36.6	.	-1.5	.	.	.	.
COc1ccc(C#Cc2ccc([C@@H]3[C@H](CO)N4CCCCN(C(=O)Nc5ccc(F)cc5)C[C@@H]34)cc2)cc1	.	-67.0	111.3*	-0.4	105.0*	109.4*	119.2*	103.2*
Cc1ccc(S(=O)(=O)N(C)C[C@H]2Oc3c(NC(=O)Nc4ccccc4)cccc3C(=O)N([C@H](C)CO)C[C@H]2C)cc1	0.3	-36.9	100.8*	-0.1	?	19.8	5.9	47.8*
CN1c2ccc(-c3ccccc3F)cc2[C@@H]2[C@@H](CCN2C(=O)Cc2ccccn2)[C@@H]1CO	.	-48.6	103.5*	3.7	101.1*	39.8	6.2	17.1
C[C@H](O)C#Cc1ccc2c(c1)O[C@H](CN(C)Cc1ccncc1)[C@@H](C)CN([C@@H](C)CO)S2(=O)=O	.	-61.5	70.9	-0.9	.	.	.	.
O=S(=O)(c1ccccc1F)N1CC[C@@H]2[C@H](CO)Nc3ccc(-c4ccc(F)cc4)cc3[C@@H]21	.	-11.7	?	-0.7	90.0	84.3	12.0	105.4*
C[C@H]1CN([C@@H](C)CO)C(=O)CCCn2cc(nn2)CO[C@@H]1CN(C)C(=O)Nc1ccc(C(C)(C)C)cc1	3.1	-1.8	-5.4	.	.	.	.	.
CC(C)NC(=O)N(C)C[C@H]1Oc2cc(-c3ccncc3)ccc2S(=O)(=O)N([C@@H](C)CO)C[C@H]1C	1.2	-1.1	?	-2.0	63.8	-14.4	5.6	20.0
N#C[C@@H]1[C@H](c2ccc(C#Cc3ccccc3F)cc2)[C@@H](CO)N1C(=O)C1CC1	.	-7.0	99.2*	0.3	98.7*	42.7	5.9	42.8*
O=C(NC1CCCC1)N1CCCCN2[C@H](C1)[C@H](c1ccc(-c3cncnc3)cc1)[C@@H]2CO	.	9.2	?	-0.4	107.1*	-12.6	-22.1	-4.5
O=S(=O)(c1ccccc1)N1CCCCN2[C@@H](CO)[C@@H](c3ccc(C#Cc4cccnc4)cc3)[C@@H]2C1	.	-43.7	112.9*	2.8	112.2*	107.0*	-15.5	91.0*
C[C@@H]1CN([C@@H](C)CO)S(=O)(=O)c2ccc(C#Cc3ccccn3)cc2O[C@@H]1CN(C)Cc1ccc(F)cc1	0.0	-29.4	99.9*	-13.5	106.8*	87.4	38.0*	-6.8
N#C[C@@H]1[C@@H](c2ccc(C#CC3CCCC3)cc2)[C@@H](CO)N1C(=O)c1cccc(F)c1	.	-39.2	.	-4.0	.	.	.	.
CC(C)C#Cc1ccc2c(c1)O[C@H](CN(C)Cc1ccncc1)[C@H](C)CN([C@H](C)CO)S2(=O)=O	0.7	-27.2	101.4*	-0.3	98.9*	71.7	?	50.1*
OC[C@@H]1[C@@H](c2ccc(C#CC3(O)CCCC3)cc2)[C@H]2CN(Cc3cccnc3)CCCCN12	.	7.0	118.8*	-0.4	79.8	36.0	12.9	23.2
COC(=O)c1ccc(CSc2n[nH]c(-c3ccccc3OC)n2)o1	-0.5	.	.	.	.	.	.	.
Cc1ccc(S(=O)(=O)Nc2ccc3c(c2)C(=O)N([C@H](C)CO)C[C@H](C)[C@@H](CN(C)C(=O)Nc2ccccc2)OCCCC[C@@H](C)O3)cc1	0.4	-18.5	-97.8	0.5	.	.	.	.
C[C@H](O)C#Cc1ccc2c(c1)O[C@H](CN(C)Cc1ccc(-c3ccccc3)cc1)[C@H](C)CN([C@H](C)CO)S2(=O)=O	.	-27.3	99.2*	-0.4	97.5*	97.4*	23.0	106.1*
CC(C)CC#Cc1ccc2c(c1)O[C@@H](CN(C)C(=O)C1CCC1)[C@H](C)CN([C@@H](C)CO)S2(=O)=O	11.4	-44.5	105.9*	-1.3	96.5*	104.1*	-2.6	41.9*
SMILES	IDH1 mut inh	Pf Dd2 inh	T cruzi growth-1	GASC1 inh	T cruzi growth-2	T cruzi growth-3	NIH3T3 tox	3T3 cytotox 2
COc1ccc(-c2ccc3c(c2)O[C@H](CN(C)C(=O)c2ccccc2F)[C@@H](C)CN([C@H](C)CO)S3(=O)=O)cc1	-2.3	-59.3	107.8*	-2.3	101.8*	47.9	5.6	36.0*
O=C(NCc1cc2ccccc2[nH]1)c1cc(-c2ccccn2)nc2ccc(Br)cc12	-0.3	.	.	.	.	.	.	.
CNC[C@H]1Oc2cc(C#CCC3CCCC3)ccc2S(=O)(=O)N([C@H](C)CO)C[C@@H]1C	-0.4	-52.8	?	-1.7	99.2*	72.8	28.9	106.4*
O=C(Nc1ccc(Cl)cc1)N[C@H]1CC[C@@H](CCn2cc(-c3ccccc3F)nn2)O[C@H]1CO	-0.7	-3.7	153.5*	0.6	78.8	24.8	1.1	40.6*
Cc1ccc(S(=O)(=O)Nc2ccc3c(c2)C(=O)N([C@H](C)CO)C[C@@H](C)[C@H](CN(C)S(=O)(=O)c2ccc(F)cc2)OCCCC[C@@H](C)O3)cc1	1.1	-56.9	109.0*	0.2	101.8*	76.4	6.3	-17.3
O=C(C[C@H]1CC[C@@H]2[C@H](COC[C@H](O)CN2S(=O)(=O)c2cccc(F)c2)O1)Nc1ccc(-c2ccccc2)cc1	.	-27.1	101.2*	-0.1	97.8*	88.1	43.9*	103.8*
C[C@H](CO)N1C[C@H](C)[C@@H](CN(C)C)OCCCC[C@H](C)Oc2ccc(NC(=O)c3ccncc3)cc2C1=O	2.2	.	3.1	-0.5	.	.	.	.
Cc1noc(C)c1S(=O)(=O)N(C)C[C@H]1OCCCC[C@H](C)Oc2ccc(NC(=O)c3ccccc3)cc2C(=O)N([C@H](C)CO)C[C@H]1C	.	-76.9	37.1	-1.8	.	.	.	.
